# Test results published in ChEMBL document CHEMBL3861998, “Development of 6-arylcoumarins as nonsteroidal progesterone antagonists. Structure-activity relationships and fluorescence properties” (Bioorg Med Chem, 2016).
# Legend:
# Progesterone receptor [1] = molecular target: T1, Progesterone receptor (Homo sapiens, UniProt P06401); test: Antagonist activity at PR in human T47D cells assessed as inhibition of progesterone-induced alkaline phosphatase expression after 24 hrs by alkaline phopshatase assay; format: cell-based
# T1 sequence (P06401 whole entry): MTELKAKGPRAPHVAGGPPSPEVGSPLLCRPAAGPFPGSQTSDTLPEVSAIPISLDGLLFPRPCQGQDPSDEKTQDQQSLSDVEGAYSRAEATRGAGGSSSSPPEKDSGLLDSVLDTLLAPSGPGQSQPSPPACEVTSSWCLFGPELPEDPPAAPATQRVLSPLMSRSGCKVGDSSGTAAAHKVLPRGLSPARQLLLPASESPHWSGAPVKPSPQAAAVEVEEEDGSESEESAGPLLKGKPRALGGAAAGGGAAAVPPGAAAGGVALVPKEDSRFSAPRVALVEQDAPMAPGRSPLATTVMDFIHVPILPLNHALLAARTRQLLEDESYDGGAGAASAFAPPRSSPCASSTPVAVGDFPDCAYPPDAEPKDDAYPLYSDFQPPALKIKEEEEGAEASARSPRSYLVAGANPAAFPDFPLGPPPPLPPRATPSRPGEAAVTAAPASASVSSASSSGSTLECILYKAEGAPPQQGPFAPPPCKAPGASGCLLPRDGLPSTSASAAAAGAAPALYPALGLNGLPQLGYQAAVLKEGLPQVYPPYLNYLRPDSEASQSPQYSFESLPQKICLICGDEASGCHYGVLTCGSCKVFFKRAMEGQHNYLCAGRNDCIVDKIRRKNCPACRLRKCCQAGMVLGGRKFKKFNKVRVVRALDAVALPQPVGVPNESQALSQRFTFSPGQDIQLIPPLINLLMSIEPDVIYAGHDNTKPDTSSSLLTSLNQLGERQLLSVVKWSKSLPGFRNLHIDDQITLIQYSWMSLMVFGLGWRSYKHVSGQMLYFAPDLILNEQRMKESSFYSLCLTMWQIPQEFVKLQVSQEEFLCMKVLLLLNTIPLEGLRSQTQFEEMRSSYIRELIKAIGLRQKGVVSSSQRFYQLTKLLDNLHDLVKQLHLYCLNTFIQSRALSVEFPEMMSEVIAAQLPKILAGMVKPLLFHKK
# How it was run: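 T-47D cells seeded at 10^4 cells/well and incubated overnight at 37°C, 5% CO₂. Fresh medium with compound added for 24 h. Cells fixed in 1.8% formalin in PBS and washed. Substrate was 1 mg/mL p-nitrophenyl phosphate in diethanolamine buffer, pH 9.0, 2 mM MgCl₂, for 2 h at room temperature in the dark. Stopped with 1 M NaOH; absorbance read at 405 nm.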
# Progesterone receptor [2] = molecular target: T1, Progesterone receptor; test: Displacement of [1,2,6,7-3H]progesterone from recombinant human GST-tagged PR-LBD (675 to 933 residues) expressed in baculovirus-infected insect cells measured after 24 hrs by liquid scintillation counting method
# How it was run: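 Incubated with 4 nM [³H]progesterone and compound (final DMSO 3%) for 24 h at 4°C in the dark. Nonspecific binding set with 200-fold excess unlabeled progesterone. Free ligand removed with dextran/γ-globulin-coated charcoal, 5 min at 4°C, then centrifuged; supernatant counted by liquid scintillation. Duplicates.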
# Androgen receptor [3] = molecular target: T2, Androgen receptor (Mus musculus, UniProt P19091); test: Antagonist activity at AR in mouse SC3 cells assessed as inhibition of dihydrotestosterone-induced cell growth at 10^-5 M measured after 3 days by CCK8 assay; format: cell-based; conditions: sc-3, 72 h, 10 µM
# T2 sequence (P19091 whole entry): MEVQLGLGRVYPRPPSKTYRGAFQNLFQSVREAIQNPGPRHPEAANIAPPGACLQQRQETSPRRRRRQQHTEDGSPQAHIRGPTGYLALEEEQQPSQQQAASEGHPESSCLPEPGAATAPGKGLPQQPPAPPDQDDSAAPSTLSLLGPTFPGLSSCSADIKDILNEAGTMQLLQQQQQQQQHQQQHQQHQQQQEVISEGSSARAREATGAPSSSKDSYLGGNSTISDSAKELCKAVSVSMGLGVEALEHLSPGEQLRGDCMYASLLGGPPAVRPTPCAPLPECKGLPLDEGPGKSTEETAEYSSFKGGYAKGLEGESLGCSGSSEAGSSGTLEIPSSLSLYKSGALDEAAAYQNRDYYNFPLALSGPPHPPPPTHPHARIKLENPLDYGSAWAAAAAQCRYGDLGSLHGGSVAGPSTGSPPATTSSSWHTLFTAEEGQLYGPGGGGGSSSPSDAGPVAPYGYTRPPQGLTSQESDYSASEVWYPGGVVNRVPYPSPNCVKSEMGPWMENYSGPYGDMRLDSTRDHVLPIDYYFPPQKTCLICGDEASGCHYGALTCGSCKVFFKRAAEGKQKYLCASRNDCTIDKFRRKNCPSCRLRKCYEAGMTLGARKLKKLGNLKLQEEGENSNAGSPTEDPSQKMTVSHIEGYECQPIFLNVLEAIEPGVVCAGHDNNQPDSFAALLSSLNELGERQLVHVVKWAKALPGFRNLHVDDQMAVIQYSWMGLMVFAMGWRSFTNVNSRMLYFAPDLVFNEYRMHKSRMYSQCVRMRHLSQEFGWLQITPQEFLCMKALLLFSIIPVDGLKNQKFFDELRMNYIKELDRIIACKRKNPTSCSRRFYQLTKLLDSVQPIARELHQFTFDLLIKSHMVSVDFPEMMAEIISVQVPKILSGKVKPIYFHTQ
# How it was run: (§1)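 SC-3 cells kept in MEMα with 2% FBS and 1 nM DHT at 37°C, 5% CO₂. Trypsinized, diluted to 20,000 cells/mL in MEMα with 2% charcoal-stripped FBS, seeded and held 24 h. Serial dilutions of compound or DMSO control added with 1 nM DHT. Incubated 3 days at 37°C. Cell number read by WST-8 (CCK-8), 2 h, absorbance at 450 nm. Triplicate or more.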
# Mus musculus = organism: Mus musculus; test: Cytotoxicity against mouse SC3 cells assessed as effect on cell growth at 10^-5 to 10^-7 M after 3 days by CCK8 assay; format: toxicity; conditions: sc-3, 72 h; how it was run: as §1
# Glucocorticoid receptor = molecular target: T3, Glucocorticoid receptor (Homo sapiens, UniProt P04150); test: Displacement of [3H]dexamethasone from human GR measured after 18 hrs by scintillation counting method
# T3 sequence (P04150 whole entry): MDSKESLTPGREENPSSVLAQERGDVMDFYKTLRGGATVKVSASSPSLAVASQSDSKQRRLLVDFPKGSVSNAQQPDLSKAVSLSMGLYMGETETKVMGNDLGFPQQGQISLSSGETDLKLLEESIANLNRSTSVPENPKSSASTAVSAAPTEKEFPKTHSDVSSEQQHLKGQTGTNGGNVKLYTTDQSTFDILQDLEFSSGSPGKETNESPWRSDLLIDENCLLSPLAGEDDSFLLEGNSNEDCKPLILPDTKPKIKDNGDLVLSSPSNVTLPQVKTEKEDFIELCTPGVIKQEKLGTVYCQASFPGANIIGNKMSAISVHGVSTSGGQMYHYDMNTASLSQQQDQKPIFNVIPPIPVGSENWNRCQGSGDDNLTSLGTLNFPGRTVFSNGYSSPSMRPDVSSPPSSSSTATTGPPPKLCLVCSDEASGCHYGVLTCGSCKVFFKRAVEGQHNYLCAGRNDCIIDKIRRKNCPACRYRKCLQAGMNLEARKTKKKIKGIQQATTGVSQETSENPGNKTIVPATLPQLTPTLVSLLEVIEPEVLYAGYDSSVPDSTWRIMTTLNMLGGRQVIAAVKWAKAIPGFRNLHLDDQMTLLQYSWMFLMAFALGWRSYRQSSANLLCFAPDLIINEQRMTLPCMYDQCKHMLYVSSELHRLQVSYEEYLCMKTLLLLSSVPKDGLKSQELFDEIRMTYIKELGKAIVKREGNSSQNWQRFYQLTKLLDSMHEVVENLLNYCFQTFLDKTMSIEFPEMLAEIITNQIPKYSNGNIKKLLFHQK
# How it was run: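 hGR at 1.25 nM final in 50 mM KH₂PO₄ pH 7.4 with 10 mM sodium molybdate and 1 mM DTT. Incubated with 10^-9 M [³H]dexamethasone and compounds at 10^-7 to 10^-5 M, 0.4% DMSO, for 18 h. Nonspecific binding set with 10^-5 M triamcinolone acetonide. Bound ligand collected by vacuum filtration on glass-fiber filters and counted. Duplicates.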
# Androgen receptor [4] = molecular target: T2, Androgen receptor; test: Antagonist activity at AR in mouse SC3 cells assessed as inhibition of dihydrotestosterone-induced cell growth 10^-5 to 10^-7 M measured after 3 days by CCK8 assay; format: cell-based; conditions: sc-3, 72 h
# How it was run: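 SC-3 cells maintained in MEMα with 2% FBS and 1 nM DHT, 37°C, 5% CO2. Seeded at 20,000 cells/mL in MEMα with 2% charcoal-stripped FBS and held 24 h. Serial dilutions of compound (DMSO control) added with 1 nM DHT, then 3 days at 37°C. WST-8 (CCK-8) added for 2 h, absorbance read at 450 nm. Triplicate or more.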
smiles,measurement,setting,value
N#Cc1ccc(-c2ccc3oc(=O)ccc3c2)[nH]1,IC50,Progesterone receptor [1],140 nM
N#Cc1ccc(-c2ccc3oc(=O)ccc3c2)n1Cc1ccc2ccccc2c1,IC50,Progesterone receptor [1],290 nM
CCN(CC)c1cc2oc(=O)ccc2cc1-c1ccc(C#N)n1CC#N,IC50,Progesterone receptor [1],850 nM
CCN(CC)c1cc2oc(=O)ccc2cc1-c1ccc(C#N)[nH]1,IC50,Progesterone receptor [1],120 nM
COc1cc2oc(=O)cc(C)c2cc1-c1ccc(C#N)n1CC1CCCCC1,IC50,Progesterone receptor [1],550 nM
COc1cc2oc(=O)cc(C)c2cc1-c1ccc(C#N)n1Cc1ccc(C#N)cc1,IC50,Progesterone receptor [1],480 nM
CCN(CC)c1cc2oc(=O)ccc2cc1-c1ccc(C#N)n1CC,IC50,Progesterone receptor [1],250 nM
CCCCCCn1c(C#N)ccc1-c1ccc2oc(=O)ccc2c1,IC50,Progesterone receptor [2],160 nM
same,IC50,Progesterone receptor [1],34 nM
CCn1c(C#N)ccc1-c1cc2c(C)cc(=O)oc2cc1OC,IC50,Progesterone receptor [1],38 nM
O=c1ccc2cc(-c3sccc3Cl)ccc2o1,IC50,Progesterone receptor [1],230 nM
N#CCn1c(C#N)ccc1-c1ccc2oc(=O)ccc2c1,IC50,Progesterone receptor [1],15800 nM
COc1cc2oc(=O)cc(C)c2cc1-c1ccc(C#N)[nH]1,IC50,Progesterone receptor [1],260 nM
COc1cc2oc(=O)cc(C)c2cc1-c1ccc(C#N)n1Cc1ccc(F)cc1,IC50,Progesterone receptor [1],570 nM
N#Cc1ccc(Cn2c(C#N)ccc2-c2ccc3oc(=O)ccc3c2)cc1,IC50,Progesterone receptor [1],290 nM
CC(=O)c1ccc(-c2ccc3oc(=O)ccc3c2)s1,IC50,Progesterone receptor [1],240 nM
COc1cc2oc(=O)cc(C)c2cc1-c1ccc(C#N)n1Cc1ccccc1,IC50,Progesterone receptor [1],230 nM
N#Cc1ccc(-c2ccc3oc(=O)ccc3c2)n1Cc1ccc(F)cc1,IC50,Progesterone receptor [1],210 nM
CCN(CC)c1cc2oc(=O)ccc2cc1-c1ccc(C#N)n1C,IC50,Progesterone receptor [2],1360 nM
same,inhibition (INH),Androgen receptor [3],Active
same,Activity,Mus musculus,Non-Toxic
same,IC50,Progesterone receptor [1],240 nM
same,IC50,Glucocorticoid receptor,10000 nM
N#Cc1ccc(-c2ccc3oc(=O)ccc3c2)n1CC1CCCCC1,IC50,Progesterone receptor [1],31 nM
CCCCCCn1c(C#N)ccc1-c1cc2c(C)cc(=O)oc2cc1OC,IC50,Progesterone receptor [1],180 nM
CCn1c(C#N)ccc1-c1ccc2oc(=O)ccc2c1,IC50,Progesterone receptor [1],220 nM
COc1cc2oc(=O)cc(C)c2cc1-c1ccc(C#N)n1C,inhibition (INH),Androgen receptor [4],Active
same,IC50,Progesterone receptor [2],990 nM
same,Activity,Mus musculus,Non-Toxic
same,IC50,Progesterone receptor [1],24 nM
N#Cc1ccc(-c2ccc3oc(=O)ccc3c2)s1,IC50,Progesterone receptor [1],140 nM
N#Cc1ccc(-c2ccc3oc(=O)ccc3c2)n1Cc1c(F)c(F)c(F)c(F)c1F,IC50,Progesterone receptor [1],190 nM
Cc1ccsc1-c1ccc2oc(=O)ccc2c1,IC50,Progesterone receptor [1],150 nM
N#Cc1ccc(-c2ccc3oc(=O)ccc3c2)n1Cc1ccccc1,IC50,Progesterone receptor [2],790 nM
same,IC50,Progesterone receptor [1],56 nM
CCN(CC)c1cc2oc(=O)ccc2cc1-c1ccc(C#N)n1Cc1ccccc1,IC50,Progesterone receptor [1],580 nM
Cc1ccc(-c2ccc3oc(=O)ccc3c2)s1,IC50,Progesterone receptor [1],440 nM
N#Cc1ccc(-c2ccc3oc(=O)ccc3c2)n1Cc1ccc([N+](=O)[O-])cc1,IC50,Progesterone receptor [1],450 nM
Cc1cc(=O)oc2cc(O)c(-c3ccc(C#N)n3C)cc12,IC50,Progesterone receptor [2],15700 nM
same,IC50,Progesterone receptor [1],300 nM
N#Cc1ccc(-c2ccc3oc(=O)ccc3c2)n1Cc1cc(F)cc(F)c1,IC50,Progesterone receptor [1],160 nM
CC(C)(O)C(=O)Nc1ccc([N+](=O)[O-])c(C(F)(F)F)c1 [HYDROXYFLUTAMIDE],inhibition (INH),Androgen receptor [4],Active
